Screens as filed in PubChem BioAssay.
mIAP activ: activators of mouse IAP, primary screen, biochemical, luminescence, uHTS | intestinal alkaline phosphatase [Mus musculus] | muIAP, CDP-Star luminescence, 30 min; hits give high values; 1 = vehicle-only enzyme signal, 0 = enzyme-free wells | activation factor at 10 µM | 330,000 compounds, 0.24% hits | AID 2805, 2010;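 active means activation factor of at least 2 at 20 µM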
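Assay system: mouse IAP enzyme; reagent: chemiluminescent substrate CDP-Star; dosing: test compounds delivered from DMSO solution; schedule: 30 min at room temperature; measured by: luminescence from enzymatic CDP-Star hydrolysis; controls: DMSO-only wells and no-enzyme negative control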
mIAP block: inhibitors of mouse IAP, primary screen, biochemical, luminescence, uHTS; intestinal alkaline phosphatase [Mus musculus]; purified mouse IAP, CDP-Star luminescence, 30 min; inhibition, % at 10 µM; 330,000 compounds, 0.2% hits; AID 2806, 2010;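 active means inhibition of at least 40% at 10 µM in the primary screen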;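 further: plate controls were DMSO with enzyme for no effect and no enzyme wells for full effect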
bIAP act: bovine intestinal alkaline phosphatase activators, primary screen, biochemical, bovine IAP, CDP-star luminescence; alkaline phosphatase, intestinal [Bos taurus]; activation factor at 20 µM; AID 1016, 2008; 200,000 compounds, 0.17% hits; purified bovine IAP, 30 min; hits give high values; fold of DMSO-control signal, blank-subtracted;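 active means activation factor of 2 or more at 20 µM, a signal rise over negative controls twice the positive control's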
hIAP block: human IAP inhibitors, primary screen, biochemical, luminescence, uHTS | inhibition, % at 10 µM | Intestinal-type alkaline phosphatase (Homo sapiens), P09923 | 330,000 compounds, 0.12% hits | purified IAP, CDP-Star luminescence, 30 min;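 active means inhibition reaching a set limit with compound at 10 µM in the primary screen, cut at about 35% in these data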;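 further: plate controls were DMSO wells with enzyme for no effect and no-enzyme buffer wells for full effect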
Target sequence (P09923 whole entry, looked up): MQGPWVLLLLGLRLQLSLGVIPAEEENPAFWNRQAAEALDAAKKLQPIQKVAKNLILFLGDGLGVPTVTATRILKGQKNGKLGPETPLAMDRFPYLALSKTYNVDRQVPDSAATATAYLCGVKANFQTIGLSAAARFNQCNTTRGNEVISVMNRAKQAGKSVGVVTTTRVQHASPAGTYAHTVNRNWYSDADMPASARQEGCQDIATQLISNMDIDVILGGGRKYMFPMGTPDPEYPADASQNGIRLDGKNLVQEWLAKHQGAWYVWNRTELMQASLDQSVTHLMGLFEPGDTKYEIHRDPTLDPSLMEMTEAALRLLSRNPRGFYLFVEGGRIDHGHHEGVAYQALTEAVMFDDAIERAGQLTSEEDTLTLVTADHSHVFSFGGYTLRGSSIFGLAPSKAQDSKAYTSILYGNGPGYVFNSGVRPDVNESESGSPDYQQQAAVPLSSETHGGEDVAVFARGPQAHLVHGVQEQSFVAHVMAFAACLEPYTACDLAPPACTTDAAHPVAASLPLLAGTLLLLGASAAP
hIAP act: human IAP activators, primary screen, biochemical, luminescence, uHTS | Intestinal-type alkaline phosphatase (Homo sapiens), P09923 | purified human IAP, CDP-Star luminescence, 30 min; hits give high values; 1 = vehicle-only enzyme, 0 = enzyme-free background | activation factor at 10 µM | 330,000 compounds, 0.16% hits | AID 2524, 2010;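 active means activation factor of the enzyme at least 2-fold when tested at 20 µM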
bIAP inh: bovine intestinal alkaline phosphatase inhibitors, primary screen, selectivity assay for TNAP inhibitor project, biochemical, bovine IAP, CDP-star luminescence; 190,000 tested, under 10 active; inhibition, % at 20 µM; purified bovine IAP, 30 min;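 active means over 50% inhibition of intestinal alkaline phosphatase at 20 µM in the single-dose screen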
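test system = bovine IAP enzyme | medium = DEA buffer 100 mM, pH 9.8, with MgCl2 1.0 mM, ZnCl2 0.02 mM | detection = luminescence | dosing = single compound dose of 20 µM, 2% DMSO final | incubation = 30 min reaction at room temperature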
Numbers without * were called inactive; i = inactive; nt = no result shown. The list is not random: actives were taken first. Their share in the collection is about 0.72%.

SMILES	mIAP activ	mIAP block	bIAP act	hIAP block	hIAP act	bIAP inh
Cc1ccc(N=Cc2c(O)c3ccccc3oc2=O)c(C)c1	0.54	46*	nt	14	0.86	nt
CC(=O)c1ccc(N=Nc2ccc(N(C)C)cc2)cc1	0.97	3	0.9	-16	1.2	10
O=C1C2CCCN2C(=O)N1CCN1CCN(CCO)CC1 (stereo unspecified)	1	-5	2.7*	2	0.98	-173
CC(C)NC(=O)Nc1ccc2c(c1)C(=O)N([C@H](C)CO)C[C@H](C)[C@@H](CN(C)C(=O)NC1CCCCC1)O2	1.1	-8	nt	0	1	nt
CC(O)c1cccc(-c2ccc(CN3C[C@]4(CO)O[C@@H](CO)C[C@@H]4S3(=O)=O)cc2)c1 (stereo partly specified)	1	0	nt	nt	nt	nt
Cc1occc1C(=O)NNC(=O)CN1C(=O)NC(C)(c2ccccc2)C1=O (stereo unspecified)	1	0	nt	-6	1.1	nt
CCCn1c(N)c(C(c2ccc(OC)cc2)N2CCN(c3ccccc3)CC2)c(=O)[nH]c1=O (stereo unspecified)	1.4	-38	2.6*	-25	1.3	-156
COc1cc(NC(=O)c2cccs2)c(OC)cc1NC(=O)Nc1ccc(F)cc1	0.94	6	nt	5	0.95	nt
Cc1cccc(NC(=S)NCCSc2ccc(Cl)cc2)c1	2.2*	-123	0.6	-14	1.1	40
O=C(Cc1ccc(Cl)cc1)Nc1cccc(S(=O)(=O)N2CCCCC2)c1	2.1*	-112	nt	11	0.89	nt
C#CCOCCOCCOCCNc1nc(N2CCN(C(=O)CCCCCCCCCCNC(=O)Cn3cc(CCCCCN)nn3)CC2)nc(N2CCN(C(=O)CCCCCCCCCCNC(=O)[C@@H](CCC(=O)O)n3cc(CCCCCN)nn3)CC2)n1	1.4	-42	nt	3	0.97	nt
CC1CCN(CCc2nc3cc(NC(=O)NC4CCCCC4)ccc3n2C)CC1	1.3	-34	2.5*	-3	1	-146
S=C(Nc1ccc(Oc2ccc(NC(=S)NC3CCCCC3)cc2)cc1)NC1CCCCC1	2.4*	-142	1.4	2	0.98	-39
Fc1ccccc1N1CC(c2ccccc2)C(c2cccs2)=N1 (stereo unspecified)	2.2*	-119	1.7	-10	1.1	-70
COc1ccc(NS(=O)(=O)c2cccc(C(=O)NN=Cc3cc(Br)c(O)c(Br)c3)c2)cc1	1	-4	nt	-21	1.2	nt
CCN1C(=O)CC(c2ccc(OC(C)C)cc2)C1=O (stereo unspecified)	1	-2	nt	-11	1.1	nt
C[C@@]12C(=O)N(c3cccc(F)c3)C(=O)N1[C@@H]1c3ccccc3OC[C@@H]1[C@H]2c1ccccc1	1	-1	nt	21	0.79	nt
O=C(Nc1ccc(Br)cc1)Nc1ccccc1F	2.2*	-117	0.9	-12	1.1	12
S=C(NCc1ccccc1)NC1CCCc2ccccc21 (stereo unspecified)	2.6*	-157	1	-4	1	-3
Cc1ccc(-n2cnc3cc(NCc4cccs4)ccc32)cc1	0.98	2	22*	-3	1	i
COc1ccc(C(=O)Nc2nc3ccccc3[nH]2)cc1OC	0.96	4	2.2*	3	0.97	-122
O=C(Nc1ccccc1N1CCCC1)c1cc(=O)[nH]c2ccccc12	0.94	6	nt	0	1	nt
CCN(CC)c1ccc2cc(-c3nc4ccccc4n3C)c(=O)oc2c1	nt	nt	2.6*	nt	nt	-158
COc1ccc(/C=C2/C(=O)N(c3ccccc3)N=C2C)cc1OC	0.95	5	nt	-25	1.2	nt
O=C(NCc1ccccc1)C(c1ccc(O)cc1)N(C(=O)c1cnccn1)c1ccccc1 (stereo unspecified)	0.95	5	nt	11	0.89	nt
SMILES	mIAP activ	mIAP block	bIAP act	hIAP block	hIAP act	bIAP inh
CC(=O)Nc1ccc(C(=O)NC2CCSc3ccccc32)cc1 (stereo unspecified)	1	0	nt	8	0.92	nt
COc1cc(/C=C2\COC/C(=C\c3ccc(O)c(OC)c3)C2=O)ccc1O	0.58	42*	nt	11	0.89	nt
CC(C)c1ccc(C(C)NC(=S)NC2CCCCC2)cc1 (stereo unspecified)	2.2*	-116	nt	-46	1.5	nt
O=C1/C(=C\c2ccco2)NC(=S)N1c1ccccc1	0.72	28	0.9	-26	1.3	12
CCc1ccc(-c2cc(C(=O)N/N=C/c3ccco3)[nH]n2)cc1	1	-3	1	-65	1.6	2
N#CCc1ccc(NC(=O)Nc2cccc(Cl)c2)cc1	2.8*	-176	0.9	-39	1.4	7
Cc1cc(-c2cc(C(=O)NCc3ccccc3)on2)nc(S(C)(=O)=O)n1	1.1	-8	nt	-1	1	nt
NC(=O)COc1ccc2oc(=O)cc(-c3cc4ccccc4o3)c2c1	1	-3	nt	-16	1.2	nt
COc1ccc(C(=O)O)c(O)c1	0.97	3	nt	0	1	nt
O=C(Nc1cccc(F)c1)c1ccc(-c2ccccc2C(F)(F)F)o1	nt	nt	1.2	nt	nt	-24
CC(C)CCN1CCN(Cc2ccc(Sc3nncn3C)o2)CC1CCO (stereo unspecified)	1	-2	1.2	1	0.99	-19
Cc1ccccc1-c1ccc(C(=O)Nc2cccc(F)c2)o1	1	-1	3.5*	-3	1	-246
Nc1ccc(S(=O)(=O)NNC(=O)C(=O)NNc2ccccn2)cc1	0.73	27	1.3	-166	2.7*	-30
O=[N+]([O-])c1ccc(O)c(/C=N/n2cnc3ccccc32)c1	0.97	3	0.9	13	0.87	9
CCCCSCCCNC(=O)Nc1ccc(CC)cc1	2.5*	-146	0.5	-7	1.1	49
COC(=O)c1ccc(NC(=O)Nc2ccc(OC)c(OC)c2)cc1	1.6	-57	1.2	-32	1.3	-22
O=C(NN=Cc1ccc(F)cc1)c1ccccc1NS(=O)(=O)c1cccs1	1	0	nt	-6	1.1	nt
Cc1cc(=O)n2[nH]c(-c3ccc(F)cc3)cc2n1	0.94	6	1	-9	1.1	0
O=C(/C=C/c1ccc(O)c(O)c1)OCCc1ccccc1	0.85	15	nt	29	0.71	nt
CSCc1nc2sc(C(=O)Nc3nc(C)cs3)c(C)c2c(=O)[nH]1	0.58	42*	1.1	8	0.92	-12
O=C(NCCc1ccccc1F)C1CCC(=O)N(CCCN2CCCC2=O)C1 (stereo unspecified)	1	0	nt	-4	1	nt
COc1ccc(-c2nc3ccccc3n2Cc2ccccc2)cc1	0.97	3	3*	-17	1.2	-196
